The record followed here is ChEMBL document CHEMBL4834419 (J Med Chem, 2021).

Molecules are shown by their SMILES. In brackets after ≈: the same amount, converted by molar mass.

Series [1] has as its target T1, Peroxisome proliferator-activated receptor alpha (Homo sapiens) (UniProt Q07869).
T1 sequence (whole entry): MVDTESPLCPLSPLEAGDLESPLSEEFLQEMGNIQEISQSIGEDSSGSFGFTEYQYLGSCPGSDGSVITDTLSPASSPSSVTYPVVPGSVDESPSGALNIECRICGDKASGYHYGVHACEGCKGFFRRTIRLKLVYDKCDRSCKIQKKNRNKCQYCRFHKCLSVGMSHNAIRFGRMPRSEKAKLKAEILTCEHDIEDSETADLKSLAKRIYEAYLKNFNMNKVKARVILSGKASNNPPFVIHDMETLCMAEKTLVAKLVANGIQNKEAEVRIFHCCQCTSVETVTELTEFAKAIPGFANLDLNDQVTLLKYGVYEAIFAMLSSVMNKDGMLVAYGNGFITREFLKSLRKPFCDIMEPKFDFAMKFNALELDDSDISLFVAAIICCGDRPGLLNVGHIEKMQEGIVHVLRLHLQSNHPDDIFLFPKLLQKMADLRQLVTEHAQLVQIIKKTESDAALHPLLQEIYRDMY
Description: Agonist activity against human PPARalpha in human HEK293T cells co-expressing pFR/pRL-Luc assessed as receptor activation at 10 uM incubated for 14 to 16 hrs by hybrid reporter gene assay relative to bexarotene. The class given is cell-based. As to conditions: filed as agonist, time 14-16 hrs. The procedure, abridged:
(§1)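 Gal4 hybrid reporter assay in HEK293T cells, seeded 24 h before transfection (Lipofectamine LTX, Opti-MEM) with pFR-Luc, pRL-SV40 and pFA-CMV plasmid carrying the hinge region and LBD of the human receptor. After 5 h, compound added in 0.1% DMSO, with 0.1% DMSO alone as untreated control. Dual-Glo luciferase read after 14−16 h; firefly/renilla normalized; duplicates, ≥2 independent experiments.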
In general terms: A reporter such as luciferase makes a cellular process visible.

Series [2] can be described thus: Aqueous solubility of compound in pH 8 phosphate buffer incubated for 1 hr by HPLC analysis. The series is classed as physicochemical. As to conditions: phosphate buffer, pH 8. A digest of the protocol:
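Solubility was measured with 3 mg compound in 2 mL 0.1 M phosphate buffer, pH 8, shaken 1 h at 37 °C. The mixture was pressed through a Uniprep filter and the dissolved compound in the filtrate quantified by HPLC against an external calibration; three independent experiments.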

Series [3] deals with T2, Peroxisome proliferator-activated receptor gamma (Homo sapiens) (UniProt P37231).
T2 sequence (whole entry): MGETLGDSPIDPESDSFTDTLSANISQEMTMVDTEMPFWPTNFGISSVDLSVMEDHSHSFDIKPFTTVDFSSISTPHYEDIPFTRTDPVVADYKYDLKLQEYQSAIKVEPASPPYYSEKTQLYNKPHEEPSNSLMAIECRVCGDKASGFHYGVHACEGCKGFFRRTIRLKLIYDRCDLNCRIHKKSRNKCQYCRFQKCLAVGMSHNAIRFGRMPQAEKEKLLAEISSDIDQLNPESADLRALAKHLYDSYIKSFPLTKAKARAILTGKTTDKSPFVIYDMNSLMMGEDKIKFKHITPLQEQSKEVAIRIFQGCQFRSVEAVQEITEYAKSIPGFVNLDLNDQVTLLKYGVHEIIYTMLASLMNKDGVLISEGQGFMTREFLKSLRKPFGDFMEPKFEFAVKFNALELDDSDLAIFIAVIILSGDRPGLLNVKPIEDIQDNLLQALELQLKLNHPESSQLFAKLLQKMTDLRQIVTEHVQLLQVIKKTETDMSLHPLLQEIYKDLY
Description: Agonist activity against human PPARgamma in human HEK293T cells co-expressing pFR/pRL-Luc assessed as receptor activation at 10 uM incubated for 14 to 16 hrs by hybrid reporter gene assay relative to bexarotene. The series is classed as cell-based. As to conditions: filed as agonist, time 14-16 hrs. The procedure, abridged:
as §1

The test system of series [4] is HepG2. The series is described as follows: Cytotoxicity against human HepG2 cells assessed as reduction in cell viability incubated for 48 hrs by WST-1 assay. To be noted: HepG2, 48 h. (Tetrazolium dyes change colour on reduction, which living cells bring about.)
Series [5] addresses T3, Oxysterols receptor LXR-alpha (Homo sapiens) (UniProt Q13133).
T3 sequence (whole entry): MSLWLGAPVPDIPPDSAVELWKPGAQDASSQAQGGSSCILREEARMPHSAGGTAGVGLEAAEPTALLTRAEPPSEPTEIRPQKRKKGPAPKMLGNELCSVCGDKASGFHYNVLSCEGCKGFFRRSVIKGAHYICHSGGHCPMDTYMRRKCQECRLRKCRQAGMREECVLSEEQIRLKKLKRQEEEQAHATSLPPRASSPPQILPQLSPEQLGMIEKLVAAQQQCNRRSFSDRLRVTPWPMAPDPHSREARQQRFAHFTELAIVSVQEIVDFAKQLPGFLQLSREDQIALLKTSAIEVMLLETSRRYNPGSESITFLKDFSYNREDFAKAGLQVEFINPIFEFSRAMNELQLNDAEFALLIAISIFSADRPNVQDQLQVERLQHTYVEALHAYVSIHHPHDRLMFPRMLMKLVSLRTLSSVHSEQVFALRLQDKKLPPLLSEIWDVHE
Description: Agonist activity against human LXRalpha in human HEK293T cells co-expressing pFR/pRL-Luc assessed as receptor activation at 10 uM incubated for 14 to 16 hrs by hybrid reporter gene assay relative to bexarotene. The series is classed as cell-based. As to conditions: filed as agonist, time 14-16 hrs. A digest of the protocol: as §1

Series [6] can be described thus: Metabolic stability in Sprague-Dawley rat liver microsomes assessed as compound degradation at 10 uM incubated for 60 min by HPLC analysis. The series is classed as ADME. As to conditions: 1 h. The procedure, abridged:
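Compound at 10 μM final in 0.1 M phosphate, pH 7.4, was preincubated 5 min at 37 °C with an NADPH-regenerating system. Sprague-Dawley rat liver microsomes were then added. Reactions were stopped with ice-cold methanol at 0, 15, 30 and 60 min and remaining compound quantified by HPLC against an external calibration. Controls: no NADPH, heat-inactivated microsomes. Three independent experiments.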

Series [7] has as its system HepG2. The series is described as follows: Cytotoxicity against human HepG2 cells assessed as reduction in cell viability up to 100 uM incubated for 48 hrs by WST-1 assay. As to conditions: hepg2, 48 h. The series is classed as cell-based. A digest of the protocol:
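HepG2 cells were seeded at 3 × 10⁴/well and grown 24 h. Medium was then switched to DMEM with 1% FCS containing compound in 0.1% DMSO; 0.1% DMSO alone was the negative control. After 48 h, WST-1 was added and absorbance read at 450/620 nm after 45 min. Four experiments in duplicate.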

As usually defined, the solubility is the concentration that dissolves in the medium under given conditions. Higher therefore signals a readily soluble substance. As usually defined, the IC50 is the concentration needed to halve the response being measured. Regarding `O=C(O)CCCc1cc(-c2cc(Cl)cc(Cl)c2)n(-c2ccccc2)n1`, the Activity in series [1] is 2%; in series [3] it was 2%; in series [5] it was 1%; in series [7], “Non-Toxic”. In addition, the solubility at 1 h in series [2] was 21 µg/mL (≈ 56 µM). Also, in series [4], the IC50 was greater than 100 µM. Besides, the Stabilty entry in series [6] is reported as “Stable”.
